Screening results (PubChem)
CHRM4 antagonist: CHRM4 antagonism in calcium assay | CHO-hM4 cells, ACh EC80, Fluo-8 calcium fluorescence | inhibition, % at 3 µM | actives 0.73% (n = 360,000) | AID 624125;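 active = inhibition above its plate's cutoff, the mean inhibition of sample wells plus 3 SD, cut at about 27% in these data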;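 note: 0% = acetylcholine EC80 with DMSO and 100% = DMSO without agonist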
CHRM5 agonist: agonists of human muscarinic M5 receptor (CHRM5) | P08912 | CHO-K1 hM5 cells, Fluo-8 calcium fluorescence; 0% DMSO wells, 100% maximal acetylcholine response | activation, % at 3 µM | actives 0.19% (n = 360,000) | AID 624037;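 active = activation above the run's mean over test compounds plus 3 SD, cut at about 23% in these data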;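 note: signal is peak over basal fluorescence ratio across the kinetic read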
Target sequence (P08912 whole entry, looked up): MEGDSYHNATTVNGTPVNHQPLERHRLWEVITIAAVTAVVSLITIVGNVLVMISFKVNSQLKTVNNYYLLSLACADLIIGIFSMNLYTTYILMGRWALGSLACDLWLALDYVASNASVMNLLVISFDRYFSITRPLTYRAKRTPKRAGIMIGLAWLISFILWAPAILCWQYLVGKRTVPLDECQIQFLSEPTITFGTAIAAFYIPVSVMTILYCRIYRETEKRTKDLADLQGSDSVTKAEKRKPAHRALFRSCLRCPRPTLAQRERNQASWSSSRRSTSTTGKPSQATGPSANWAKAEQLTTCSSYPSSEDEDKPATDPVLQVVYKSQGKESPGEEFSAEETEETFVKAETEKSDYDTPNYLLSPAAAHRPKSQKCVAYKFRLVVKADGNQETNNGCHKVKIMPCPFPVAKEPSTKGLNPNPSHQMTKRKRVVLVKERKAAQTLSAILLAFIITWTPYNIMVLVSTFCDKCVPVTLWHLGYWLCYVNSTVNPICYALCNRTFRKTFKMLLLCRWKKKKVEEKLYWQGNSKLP
CHRM4 agonist: agonists of human muscarinic M4 receptor (CHRM4). P08173. CHO-K1 hM4/Gqi5, Fluo-8 calcium fluorescence; vehicle 0%, full acetylcholine response 100%. activation, % at 3 µM. actives 0.14% (n = 360,000). AID 624127;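 active = activation above the run mean over all test wells plus 3 SD, cut at about 32% in these data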;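 note: peak over basal fluorescence ratio per well then scaled between controls; 0% = DMSO wells and 100% = acetylcholine at EC100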
CHRM5 PAM: CHRM5 positive allosteric modulation. P08912. CHO-K1 hM5, Fluo-8 calcium, ACh EC20 PAM; 0% = ACh EC20, 100% = ACh EC100. activation, % at 3 µM. actives 0.3% (n = 360,000). AID 624038;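 active = activation above the run cutoff, the mean activation of all test compounds plus 3 SD, cut at about 18% in these data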
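Replicates: One well per compound, no replicates | System: Human M5 receptor in CHO-K1 cells | Benchmarks: Low control EC20 acetylcholine (0%), high control EC100 acetylcholine (100%) | Probe or stimulus: Acetylcholine, EC20 level | Times: Fluo-8 loading 80 min at 37 °C plus 30 min room temperature | Signal: Intracellular calcium via Fluo-8 fluorescence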
M5 antag: blocks acetylcholine activation of human M5 receptor | P08912 | CHO-hM5 cells, Fluo-8 calcium fluorescence, ACh EC80 | inhibition, % at 3 µM | actives 0.59% (n = 360,000) | AID 624040;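 active = inhibition above a per-plate cutoff, the mean of that plate's test compounds plus 3 SD, cut at about 27% in these data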;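 note: 0% = acetylcholine EC80 with DMSO and 100% = DMSO without agonist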
CHRM4 PAM: positive allosteric modulators of human muscarinic M4 receptor | CHO-K1 hM4/Gqi5, Fluo-8 calcium fluorescence, ACh EC20; 0% = ACh EC20, 100% = maximal ACh | activation, % at 3 µM | actives 0.4% (n = 360,000);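 active = activation above its plate's cutoff, the mean activation of sample wells plus 3 SD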
Numbers without * were called inactive. Most compounds without a hit are left out; they make up all but 1.9% or so of the library.

SMILES	CHRM4 antagonist	CHRM5 agonist	CHRM4 agonist	CHRM5 PAM	M5 antag	CHRM4 PAM
Cc1cc(C)c2c(N)c(C(=O)Nc3ccc(F)cc3)sc2n1	4	-4	7	-4	6	27*
COc1ccc(Nc2nc(-c3cccs3)nc3ccccc23)cc1S(=O)(=O)N1CCOCC1	29*	-4	17	-24	10	-30
Cc1ccc2[nH]c(-c3ccccc3)c(CN3CCCC3)c(=O)c2c1	-11	-3	0	20*	-14	13
CC(C)N(CCCNC(=O)Cn1ncc2c([nH]c3ccccc32)c1=O)Cc1ccccc1	2	-9	0	-1	6	-2
CCC(C)(C)NC(=O)C(c1ccccn1)N(C(=O)c1csnn1)C1CCCCC1 (stereo unspecified)	1	0	1	23*	-6	3
NCCCCNCCCN	-1	75*	3	-21	12	0
N#CC[C@H](c1ccccc1)N1CCN(Cc2ccccc2)CCC1=O	8	-4	-1	6	5	-3
Cc1ccc(-c2nnc(CSc3nnc(C)s3)o2)cc1	-13	-2	0	19*	8	5
CC(C)Nc1nc(NCCN2CCNC2=O)c2sccc2n1	-9	-1	1	-4	8	9
Cc1ccc(OCC(O)Cn2c(=N)n(Cc3ccccc3)c3ccccc32)cc1 (stereo unspecified)	12	3	33*	-7	10	-24
C[C@@H]1CN(Cc2nc(-c3cccs3)no2)C[C@H](C)O1	27*	-1	1	-10	11	4
Cc1ccc(S(=O)(=O)c2ccc(C)cc2)cc1	13	-5	-2	0	-2	-8
Cc1onc(-c2ccccc2Cl)c1C(=O)Oc1cccc2cccnc12	-11	-3	0	-1	-7	5
COc1ccc(-c2sc(Nc3ccccc3)n[n+]2-c2ccc(F)cc2)cc1Br	10	-5	1	-5	14	14
O=C(O)c1ccc(Br)cn1	-1	2	1	13	-5	20*
COc1ccccc1N(C)S(=O)(=O)c1ccc(C)c(C(=O)N2CCCCCC2)c1	5	-1	4	1	4	-4
COc1ccc(CNC(=O)[C@@H]2CC=C[C@@H]3CCN(Cc4ccc(Cl)c(Cl)c4)C(=O)[C@@H]32)cc1	-6	1	5	-4	9	10
COc1ccc(NS(=O)(=O)c2cccc(C(=O)N3CCN(C/C=C/c4ccccc4)CC3)c2)cc1	4	3	17	-10	13	-11
CCN(CC)c1ccc(C2C(C(=O)OCCOC)=C(C)NC3=C2C(=O)CCC3)cc1 (stereo unspecified)	35*	-7	1	-15	22	-19
Cc1cc(-c2nnc(SCC(=O)Nc3ccc(C)c(C)c3)n2N)n[nH]1	8	-2	1	21*	-18	1
O=C1C2C3c4ccccc4C(c4ccccc43)[C@@H]2C(=O)N1c1ccccn1 (stereo partly specified)	-3	-3	1	-1	4	-6
Cc1ccc(NC(=O)CN2C(=O)NC(Cc3ccccc3)C2=O)c(Br)c1 (stereo unspecified)	-6	-1	1	2	0	7
COC(=O)c1cc(Oc2ccc(C(=O)OC)cc2N)cc(C(=O)OC)c1	-2	0	1	-14	-9	20*
COc1ccc(Nc2sc(C(=O)c3ccc(Cl)cc3)c(N)c2C(=O)Nc2ccccc2OC)cc1	50*	39*	74*	-3	22	-28
NC(=O)c1ccsc1NC(=O)CN1CCN(S(=O)(=O)c2ccccc2C(F)(F)F)CC1	15	12	30	-44	15	-11
SMILES	CHRM4 antagonist	CHRM5 agonist	CHRM4 agonist	CHRM5 PAM	M5 antag	CHRM4 PAM
O=Cc1ccccc1OCCOc1ccccc1C=O	27*	-5	1	-21	21	-11
Cc1ccc(C(=O)CSc2nc3cc(S(=O)(=O)N4CCOCC4)ccc3o2)cc1	-9	0	1	19*	-11	7
NC(=O)c1ccc[n+]([C@H]2O[C@@H](COP(=O)([O-])OP(=O)(O)OC[C@H]3O[C@@H](n4cnc5c(N)ncnc54)[C@H](O)[C@@H]3O)[C@H](O)[C@@H]2O)c1	0	25*	80*	-7	0	-2
Cc1ccc(C(=O)NCCCNC(=O)c2ccco2)cc1C	-3	-3	1	-2	10	-1
COc1cc(C(=O)NNC(=O)COc2ccc(C)cc2)ccc1OCC(=O)N1CCOCC1	-8	4	1	0	-4	23*
Cc1ccc(S(=O)(=O)NCCC(=O)N2CCC(C(N)=O)CC2)cc1C	-24	-2	0	2	-5	26*
COC(=O)[C@H](Cc1ccccc1)NC(=O)CC[C@H]1O[C@@H](n2ccc(=O)[nH]c2=O)[C@H](O)[C@@H]1O	-16	-2	1	-3	5	8
NC(=O)c1ccsc1NC(=O)COC(=O)[C@@H]1CCCN1C(=O)c1cccs1	-15	9	8	-6	5	-1
CSc1ccc2c(c1)N(CCC1CCCCN1C)c1ccccc1S2 (stereo unspecified)	98*	4	19	-19	100*	-19
O=C(CN1CCCCC1)N1N=C(c2cccs2)CC1c1cccs1 (stereo unspecified)	45*	-10	1	-20	38*	-18
CC(=O)c1cc2c(cc1NS(=O)(=O)c1cccc(C(=O)O)c1)OCO2	-5	-1	0	1	-2	-6
COc1ccc(Cl)cc1N(C(=O)c1ccco1)C(C(=O)NC1CCCC1)c1ccco1 (stereo unspecified)	-17	-3	0	7	-2	1
O=C(CN1C(=O)COc2ccccc21)c1cccc(Cl)c1	31*	-9	0	-9	4	-16
Nc1ccc(-c2nc3ccc(N)cc3[nH]2)cc1	7	1	10	-14	15	-8
O=C(Nc1cccc2c1CCCC2)c1ccccc1Br	-7	-3	0	3	-1	1
O=c1c(Cl)c(N2CCNCC2)cnn1C12CC3CC(CC(C3)C1)C2	31*	-11	0	-6	11	-21
CCCN1/C(=C(\C#N)C2=NS(=O)(=O)c3ccccc32)N(C)c2ccccc21	-8	6	5	5	-1	6
CC(=O)Nc1ccc(NC(=O)C(C)OC(=O)c2ccc3c(c2)OCCO3)cc1 (stereo unspecified)	-8	-4	1	4	3	32*
